Ecoli rRNA inh = inhibits bacterial ribosomal RNA function over humanized ribosomes | E. coli WT GFP vs humanized-ribosome RFP mutants, fluorescence, 24 h; active compounds read low; DMSO median 0, no signal -100 | GFP signal change (wild-type ribosome), % (no concentration beside the values) | 350,000 tested, 1.6% active | AID 720706;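 active = significant combined selectivity score with lowered wild-type GFP, culture density cut under 30%, mutant RFP and density less affected; inactive = any of these conditions unmet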
Xi reactivation = activators of X-chromosome reactivation in mouse fibroblasts; XiGFP mouse fibroblasts, % GFP-positive cells imaging, 3 d; cells co-treated with 5-aza-dC sensitizer; scaled so ellipticine positive control = 100%; activation, % at 7.58 µM; 360,000 tested, 0.055% active;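 active = mean normalized replicate activation at least 10% and every replicate at or above 10%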;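 also: 0% = median of on-plate neutral control wells and 100% = ellipticine 6 µM median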
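Material: SV40-immortalized XiGFP fibroblast cells, line 68-5-11 | Buffer or medium: DMEM containing 5-aza-dC | Dosing: One concentration, pinned | Times: 3 d treatment, 15 min room-temperature fixation | Controls: Ellipticine 6 µM positive control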
RAD52 anneal inh = inhibitors of human RAD52 DNA annealing. AID 651710. 360,000 tested, 0.46% active. P43351. recombinant RAD52 DNA annealing, FRET fluorescence. inhibition, % at 18.7 µM;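 active = every replicate showing at least 50% inhibition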
E-selectin induc = induces E-selectin expression in human endothelial cells; P16581; HUVEC E-selectin immunofluorescence imaging; normalized: neutral wells 0, TNF-alpha wells 100; activation, % at 7.58 µM; 260,000 tested, 0.37% active; AID 686992;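 active = mean E-selectin-positive cell signal at least 10% of the positive control, reached in at least 60% of replicates, without over 20% cell loss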
Target sequence (P16581 whole entry, looked up): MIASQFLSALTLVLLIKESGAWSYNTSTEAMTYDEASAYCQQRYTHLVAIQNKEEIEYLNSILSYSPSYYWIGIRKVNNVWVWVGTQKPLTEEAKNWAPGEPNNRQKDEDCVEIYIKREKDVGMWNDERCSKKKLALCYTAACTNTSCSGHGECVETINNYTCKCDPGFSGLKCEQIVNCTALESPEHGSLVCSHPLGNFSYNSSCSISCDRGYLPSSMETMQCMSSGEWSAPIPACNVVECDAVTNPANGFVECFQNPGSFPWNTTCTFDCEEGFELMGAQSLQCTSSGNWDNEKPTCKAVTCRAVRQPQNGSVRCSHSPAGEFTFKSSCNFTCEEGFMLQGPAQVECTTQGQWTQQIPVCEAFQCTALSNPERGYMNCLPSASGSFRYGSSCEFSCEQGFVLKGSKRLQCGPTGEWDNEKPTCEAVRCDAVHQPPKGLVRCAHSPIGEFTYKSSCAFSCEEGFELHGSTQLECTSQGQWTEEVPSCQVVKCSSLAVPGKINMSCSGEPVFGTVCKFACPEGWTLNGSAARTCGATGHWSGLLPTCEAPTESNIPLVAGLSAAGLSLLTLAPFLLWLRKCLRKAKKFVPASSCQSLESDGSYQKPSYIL
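System: HUVEC / Compound: single concentration / Signal: immunofluorescence imaging / Read-out: percent E-selectin-positive cells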
RAD54 branch = blocks human RAD54 Holliday junction branch migration; Q92698; FAM/BHQ fluorescence; inhibition, % at 10.4 µM; 360,000 tested, 0.14% active; AID 602329;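 active = mean normalized replicate activity at least 40 and at least half of replicates scoring 40 or more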;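 also: 0% = median of neutral control wells and 100% = median of positive control wells; inhibitors cause a drop in the FAM fluorescence signal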
PglD DTNB = PglD (C. jejuni) enzyme inhibition. purified PglD enzyme, DTNB colorimetric CoA detection. inhibition, % at 12.5 µM. 360,000 tested, 0.098% active; in the data active = inhibition above about 16%, passing the limit was not always enough
An asterisk follows results filed as active; / = not tested or not shown; ! = not active in a repeat. Shown are actives, neighbours in structure and some others; about 2% of the full set was active somewhere.

SMILES | Ecoli rRNA inh | Xi reactivation | RAD52 anneal inh | E-selectin induc | RAD54 branch | PglD DTNB
COc1ccc(CN(CC2CCC(C(=O)O)CC2)C(=S)Nc2ccc(C)c(Cl)c2)cc1 (stereo unspecified) | -33* | 0 | -3 | / | -4 | -3
COc1cc(O)c2c(c1)oc(=O)c1c3cc(O)c(O)cc3oc21 | / | / | 77* | / | / | /
C=CCn1c(SCC(=O)Nc2nc3ccccc3s2)nc(O)c(CC)c1=O | -27* | 6 | -13 | 33* | -11 | 10
CC(NC(=O)COC(=O)C1CCN(c2ccc(C(F)(F)F)cn2)CC1)c1ccc(Br)cc1 (stereo unspecified) | -24* | 0 | -18 | / | -6 | 0
C[C@@H]1CN([C@@H](C)CO)C(=O)c2cccc(NS(=O)(=O)c3ccc(Cl)cc3)c2O[C@H]1CN(C)C(=O)Nc1ccc2c(c1)OCO2 | -3 | 0 | 8 | 98* | -1 | 0
N#CCCN1CCN(Cn2c3ccccc3c3ccccc32)CC1 | / | / | / | / | 5 | 2
CCOC(=O)Cc1csc(NC(=S)NC(=O)c2cc(OC)c(OC)c(OC)c2)n1 | -17 | 1 | -32 | 6 | -5 | 4
Cc1cc2[nH]c3c4ccccc4nc(C)c3c2cc1C | -58 | 0 | 83* | / | 91* | -8
COc1ccc(S(=O)(=O)Nc2ccc3c(c2)C(=O)N([C@H](C)CO)C[C@H](C)[C@H](CN(C)C(=O)C2CCCCC2)OCCCC[C@H](C)O3)cc1 | -5 | 0 | -1 | 0 | -8 | 4
COc1cc(/C=C(\C#N)c2nc(-c3cc4ccccc4oc3=O)cs2)ccc1O | 9 | 0 | -177 | 0 | / | /
CC(=O)Nc1nc(NC(=O)C(Cl)(Cl)Cl)n(-c2ccccc2)n1 | -23* | 0 | -22 | 4 | / | /
CCCCCCCCn1ccc(=N)cc1 | 8 | 0 | -6 | 1 | -7 | -4
Cc1nc([N+](=O)[O-])c(C(=O)OCc2ccccc2)n1C | 3 | 0 | -24 | / | 3 | 0
COc1ccccc1S(=O)(=O)N[C@H]1CC[C@H](CCNC(=O)C2CCCCC2)O[C@H]1CO | 1 | 0 | 0 | 0 | -7 | 11
O=C(CSc1nc2ccc(NC(=O)CSc3nnnn3-c3ccccc3)cc2s1)Nc1ccccc1 | / | 0 | / | / | -10 | 2
CCCCCCNc1c([N+](=O)[O-])c(=O)sc2ccccc12 | -24* | 0 | -3 | 0 | / | /
CN1C(=O)c2cc(NC(=O)Cc3cccs3)ccc2OC[C@@H]2O[C@@H](CC(=O)O)CC[C@@H]21 | 3 | 0 | -5 | 0 | 7 | 0
Cc1cccc(N2CCN(C(=O)N3CCOCC3)CC2)c1C | 0 | 0 | -11 | / | / | /
Cc1ccc(S(=O)(=O)Nc2cc(C)c(O)c(Sc3n[nH]c(C)n3)c2)cc1 | -43* | 0 | 0 | / | 1 | -1
Cc1noc(C)c1S(=O)(=O)Nc1ccc2c(c1)C(=O)N([C@H](C)CO)C[C@@H](C)[C@@H](CN(C)S(=O)(=O)c1ccc(F)cc1)OCCCC[C@H](C)O2 | 1 | 0 | 60* | 0 | 1 | -1
Cc1cc(C)c(S(=O)(=O)Nc2ccc(Cl)cn2)c(C)c1 | -31* | 0 | -13 | -1 | -1 | -3
O=C(c1ccccc1)N1C[C@@H]2[C@H](c3ccccc31)[C@H](CO)N2Cc1cc(F)ccc1F | -2 | 0 | -3 | 0 | -20 | 0
O=C(N[C@H]1CC[C@H](CCn2cc(-c3ccccn3)nn2)O[C@H]1CO)c1cccnc1 | 0 | 0 | -8 | 0 | -4 | -4
Cc1onc(-c2ccccc2)c1-c1nnc(-c2ccccc2C(F)(F)F)o1 | -20* | 0 | -8 | 0 | -6 | 4
O=C(NCC[C@@H]1CC[C@@H](NC(=O)Nc2cc(F)ccc2F)[C@H](CO)O1)Nc1ccc(F)cc1 | -3 | 0 | 56* | 0 | 16 | 3
SMILES | Ecoli rRNA inh | Xi reactivation | RAD52 anneal inh | E-selectin induc | RAD54 branch | PglD DTNB
C/C=C/c1ccc2c(c1)O[C@H](CN(C)C(=O)CN(C)C)[C@@H](C)CN([C@@H](C)CO)S2(=O)=O | -3 | -1 | 5 | -1 | 2 | -4
CC(=O)Nc1ccc2c(c1)Cc1cc(N3C(=O)C=CC3=O)ccc1-2 | -28* | 0 | -33 | 0 | 6 | 1
C[C@H]1CN([C@@H](C)CO)C(=O)c2cc(-c3ccncc3)cnc2O[C@H]1CN(C)S(=O)(=O)c1ccc(F)cc1 | -2 | -2 | -4 | 0 | 2 | 0
COc1ccc(-c2cc(C(=O)NN)n(-c3ccccc3)n2)cc1 | -3 | 0 | -11 | 1 | / | /
CCN(CC)S(=O)(=O)c1cccc(NC(=O)c2ccc(SC)cc2OC)c1 | -25* | 0 | -18 | 0 | 4 | 6
CC(C)[C@H](NC(=O)c1ccc(Cl)c(Cl)c1)C(=O)N1CCC[C@H]1C(=O)NCCc1ccccc1Cl | -29 | 0 | -7 | 17 | / | /
COc1ccc(S(=O)(=O)N(C)C[C@H]2Oc3cc(C4=CCCC4)ccc3S(=O)(=O)N([C@H](C)CO)C[C@H]2C)cc1 | 1 | -1 | 4 | 1 | 15 | 2
Cn1ncc(Br)c1C(=O)N1CCCC1 | 13 | 0 | 2 | 0 | -3 | -1
O=C(Nc1cccc(S(=O)(=O)N2CCCCC2)c1)C1CC(=O)N(Cc2ccccc2)C1 (stereo unspecified) | -24* | 0 | -72 | / | -14 | -1
CCOC(=O)C1CCN(C(=O)c2ccc(NS(=O)(=O)c3ccc(F)cc3C)cc2)CC1 | 0 | 25* | -6 | 6 | 4 | /
COc1cccc(CN2C[C@@H]3N[C@H](C2)C3c2ccc(-c3ccccc3F)cc2)c1 (stereo partly specified) | -60 | 0 | 64*! | 0 | / | /
CCN1[C@@H]2c3ccc(-c4ccncc4)c(=O)n3C[C@H]1[C@H](CO)[C@H]2C(=O)NCCc1cn(C)cn1 | 1 | 0 | -21 | 0 | -1 | 1
C[C@@H]1CCCCO[C@H](CN(C)CC2CCCCC2)[C@@H](C)CN([C@H](C)CO)C(=O)c2cc(NC(=O)C3CCCCC3)ccc2O1 | 0 | 0 | 6 | 0 | -2 | 0
C/C=C/c1ccc([C@H]2[C@@H](CO)N(C(C)=O)C23CN(S(C)(=O)=O)C3)cc1 | 2 | 0 | -2 | 0 | / | /
CN(C)CC#Cc1ccc([C@@H]2[C@@H](CO)N3CCCCN(C(=O)Nc4ccccc4F)C[C@H]23)cc1 | 2 | 0 | 54* | 0 | -13 | 4
CC(=O)N1c2ccc(S(=O)(=O)N(C)c3cc(C)ccc3C)cc2CC1C (stereo unspecified) | -29* | 0 | -5 | 0 | -1 | -4
C[C@H](CO)N1C[C@H](C)[C@H](CN(C)S(=O)(=O)c2ccc(Cl)cc2)Oc2ccc(NS(=O)(=O)c3ccc(F)cc3)cc2CC1=O | 2 | 0 | / | 92* | -26 | -1
C[C@@H]1CN([C@@H](C)CO)C(=O)Cc2cc(NC(=O)Nc3ccc4c(c3)OCO4)ccc2O[C@H]1CN(C)C | -2 | 0 | 10 | 384* | 3 | -6
